Data as given in ChEMBL document CHEMBL3259611, “Suppression of inflammatory responses by handelin, a guaianolide dimer from Chrysanthemum boreale, via downregulation of NF-κB signaling and pro-inflammatory cytokine production” (J Nat Prod, 2014).
Active and inactive are the calls of the source. The calls are words filed in the database; no cut-off is given here.

What was measured:
[1] = target: T1, Nuclear factor NF-kappa-B p105 subunit (Mus musculus) (UniProt P25799); experiment: Inhibition of LPS-induced NFkappaB P50 protein nuclear translocation in mouse RAW264.7 cells at 10 uM after 30 mins by Western blotting analysis relative to control; assay type: cell-based
T1 sequence (whole entry): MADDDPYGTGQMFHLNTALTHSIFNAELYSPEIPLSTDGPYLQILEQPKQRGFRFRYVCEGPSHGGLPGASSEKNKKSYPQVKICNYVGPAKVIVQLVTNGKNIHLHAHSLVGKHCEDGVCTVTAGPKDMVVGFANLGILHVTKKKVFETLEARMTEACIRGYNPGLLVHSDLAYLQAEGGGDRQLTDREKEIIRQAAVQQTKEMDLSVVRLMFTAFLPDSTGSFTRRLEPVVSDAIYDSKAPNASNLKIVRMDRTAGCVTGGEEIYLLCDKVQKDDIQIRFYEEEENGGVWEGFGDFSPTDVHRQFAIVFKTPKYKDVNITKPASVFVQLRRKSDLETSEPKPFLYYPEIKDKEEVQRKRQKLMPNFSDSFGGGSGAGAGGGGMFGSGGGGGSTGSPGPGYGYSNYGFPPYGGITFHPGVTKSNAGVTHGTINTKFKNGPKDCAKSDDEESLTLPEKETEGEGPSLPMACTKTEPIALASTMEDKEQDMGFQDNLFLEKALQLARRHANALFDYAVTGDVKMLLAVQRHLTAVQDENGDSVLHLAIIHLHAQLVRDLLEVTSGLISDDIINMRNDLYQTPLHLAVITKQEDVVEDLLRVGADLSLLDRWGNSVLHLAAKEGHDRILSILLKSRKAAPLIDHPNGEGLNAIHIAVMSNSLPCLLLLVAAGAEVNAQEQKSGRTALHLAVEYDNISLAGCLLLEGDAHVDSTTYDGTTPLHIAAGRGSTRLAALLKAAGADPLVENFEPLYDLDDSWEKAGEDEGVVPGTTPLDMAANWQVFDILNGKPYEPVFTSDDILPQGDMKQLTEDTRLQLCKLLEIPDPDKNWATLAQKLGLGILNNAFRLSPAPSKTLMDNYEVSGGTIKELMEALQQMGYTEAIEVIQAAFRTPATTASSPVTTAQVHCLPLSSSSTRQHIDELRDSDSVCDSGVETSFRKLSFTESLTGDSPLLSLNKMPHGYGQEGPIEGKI
How it was run: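 Macrophages were exposed to compound for 30 min before LPS stimulation, with proteins extracted 30 min later. Nuclear extracts were prepared in Tris/KCl/NP-40 lysis buffer, then 420 mM NaCl buffer, and the cytosolic fraction was kept for IκB-α. Western blot on PVDF with ECL detection. Tests in triplicate; representative of three separate experiments.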

RAW264.7 [2] = experiment: Antiinflammatory activity in mouse RAW264.7 cells assessed as inhibition LPS-induced IL-1beta protein expression at 40 uM after 4 hrs by Western blotting analysis; assay type: functional
How it was run: (§1)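 RAW 264.7 cells stimulated with LPS (1 μg/mL) with or without compound for 4 h. Lysates were resolved by 6−15% SDS-PAGE and blotted to PVDF. Blocked in 5% milk/PBST, primary antibody overnight at 4 °C, secondary antibody 2 h, detected by ECL. Triplicate, representative of three experiments.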

RAW264.7 [3] = experiment: Antiinflammatory activity in mouse RAW264.7 cells assessed as inhibition LPS-induced TNF-alpha mRNA expression at 20 uM after 4 hrs by RT-PCR analysis relative to control; assay type: functional
How it was run: (§2)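 RAW 264.7 cells stimulated with LPS (1 μg/mL) with or without compound for 4 h. Total RNA was isolated and cytokine mRNA was analysed by RT-PCR: 94 °C 4 min, then 25−30 cycles of 94/55/72 °C for 30 s each, then 72 °C 5 min. Products were run on 2% agarose and stained with SYBR-Safe. Triplicate, representative of three experiments.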

RAW264.7 [4] = experiment: Antiinflammatory activity in mouse RAW264.7 cells assessed as inhibition LPS-induced IL-1beta protein expression after 4 hrs by Western blotting analysis; assay type: functional, cell-based; how it was run: as §1
RAW264.7 [5] = experiment: Antiinflammatory activity in mouse RAW264.7 cells assessed as inhibition LPS-induced TNF-alpha protein expression after 4 hrs by Western blotting analysis; assay type: functional, cell-based; how it was run: as §1
RAW264.7 [6] = experiment: Antiinflammatory activity in mouse RAW264.7 cells assessed as inhibition of LPS-induced iNOS mRNA expression at 20 uM after 5 hrs by RT-PCR analysis relative to control; assay type: functional
How it was run: (§3)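 RAW 264.7 cells exposed to 1 μg/mL LPS with or without compound for 5 h. Total RNA was analysed by RT-PCR: 25−30 cycles with annealing at 55 °C. Products were separated on 2% agarose gel with SYBR-Safe staining. Experiments in triplicate.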

RAW264.7 [7] = experiment: Antiinflammatory activity in mouse RAW264.7 cells assessed as inhibition of LPS-induced nitric oxide production at 20 uM administered 30 mins prior to LPS challenge measured after 20 hrs by Griess assay relative to control; assay type: functional
How it was run: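 RAW 264.7 cells at 3 × 10^5 cells/mL in phenol red-free 10% FBS DMEM, pretreated for 30 min, then given 1 μg/mL LPS for 20 h. Nitrite in the medium was read by Griess reaction at 540 nm against a sodium nitrite standard curve. % inhibition was calculated versus vehicle control, and IC50 by nonlinear regression. Mean ± SD of triplicates.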

RAW264.7 [8] = experiment: Antiinflammatory activity in mouse RAW264.7 cells assessed as inhibition of LPS-induced COX2 mRNA expression at 40 uM after 5 hrs by RT-PCR analysis relative to control; assay type: functional; how it was run: as §3
RAW264.7 [9] = experiment: Antiinflammatory activity in mouse RAW264.7 cells assessed as inhibition of LPS-induced COX2 mRNA expression at 20 uM after 5 hrs by RT-PCR analysis relative to control; assay type: functional; how it was run: as §3
[10] = target: T1, Nuclear factor NF-kappa-B p105 subunit (Mus musculus); experiment: Inhibition of LPS-induced NF-kappaB p50 binding to DNA in mouse RAW264.7 cells at 10 to 40 uM after 1.5 hrs by spectrophotometry in presence of mutant oligonucleotide; assay type: cell-based
[11] = Cytotoxicity against mouse RAW264.7 cells assessed as cell survival at 20 uM after 4 hrs by MTT assay relative to control; assay type: cell-based; conditions: read-out: Survival
How it was run: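 RAW 264.7 cells plated at 3 × 10^5 cells/mL in phenol red-free 10% FBS–DMEM, incubated 24 h, then treated with compound plus 1 μg/mL LPS for 20 h. After the Griess step, MTT was added (final 500 μg/mL) for 4 h at 37 °C. Formazan dissolved in DMSO, A570 read; survival taken relative to control; triplicate.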

Rattus norvegicus = experiment: Antiinflammatory activity in rat paw edema model assessed as inhibition of carrageenan-induced paw edema at 10 mg/kg, po administered 30 mins prior to carrageenan challenge measured after 4 hrs relative to vehicle-treated control; assay type: functional
How it was run: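 Male SD rats (150−170 g) given compound orally in 0.5% CMC-Na 30 min before subplantar injection of 0.1 mL 1% carrageenan; the contralateral paw received saline. Paw volume was measured by plethysmometer from 0 to 6 h, with inhibition taken at 4 h versus vehicle. Mean ± SD, n = 6.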

RAW264.7 [12] = experiment: Antiinflammatory activity in mouse RAW264.7 cells assessed as inhibition LPS-induced TNF-alpha mRNA expression at 10 uM after 4 hrs by RT-PCR analysis relative to control; assay type: functional; how it was run: as §2

C=C1C(=O)O[C@@H]2[C@@H]3[C@@]4(C=C[C@@]3(C)[C@]3(C4)C(=O)O[C@@H]4[C@H]5C(C)=CC[C@H]5[C@](C)(O)C[C@H](OC(C)=O)[C@H]43)[C@](C)(O)CC[C@@H]12
inhibition [1]: Active
fold change (FC) (RAW264.7 [2]): 0.65
fold change (FC) (RAW264.7 [3]): 0.66
inhibition (RAW264.7 [4]): Dose-dependent effect
inhibition (RAW264.7 [5]): Dose-dependent effect
fold change (FC) (RAW264.7 [6]): 0.67
inhibition (INH) (RAW264.7 [7]): >84%
fold change (FC) (RAW264.7 [8]): 0.22
fold change (FC) (RAW264.7 [9]): 0.58
inhibition [10]: Active
viability at 4 h, 20 µM [11]: > 80%
inhibition in vivo at 10 mg/kg (Rattus norvegicus): 22%
fold change (FC) (RAW264.7 [12]): 0.66
inhibition (RAW264.7 [12]): Active
